This note sets out measurements from ChEMBL document CHEMBL5715938, “The protein kinase Cbeta-selective inhibitor, Enzastaurin (LY317615.HCl), suppresses signaling through the AKT pathway, induces apoptosis, and suppresses growth of human colon cancer and glioblastoma xenografts” (Cancer Res, 2005).

Molecules are shown by their SMILES. Activity calls are given as the source filed them. No cut-off for these calls is given here.

The test system of data set [1] is U-87 MG. Description: Antiproliferative activity against human U-87 MG cells assessed as reduction in cell growth upto 10 uM measured after 6 days by propidium iodide staining based analysis. The format is functional. The settings on record: U-87MG ATCC, time 6.0 day. A digest of the protocol:
(§1)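 ATCC-sourced lines grown without antibiotics; 1,000 cells/well in 1% FBS medium, refed ±drug on days 1 and 4 over a 6-day course. On day 7, propidium iodide (10 μg/mL in D-PBS) read after 30 min for nonviable cells, plate frozen at -80°C 2 h, thawed and reread; proliferative index = postfreeze minus prefreeze signal.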

The subject of data set [2] is HCT-116. Description: Antitumor activity against human HCT-116 cells xenografted in athymic nude mouse assessed as reduction in GSK3beta phosphorylation at serine 9 residue at 75 mg/kg, po administered twice daily measured after 2 to 4 hrs by ELISA method relative to control. More on the design: scale not given: the % may be the effect or the level left. Type of data set: functional. The settings on record: time 2-4 hrs. An outline of the steps:
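HCT116-bearing nude mice, 75 mg/kg by gavage; tumors and PBMCs harvested 0.5, 2, 4, 8 h post-dose, n = 5 per time point. PBMCs from five mice pooled via CPT tube. Lysates assayed by pGSK3β Ser9 immunometric ELISA (tumor 400–600 μg, PBMC 50–100 μg protein/well); percent of vehicle control, Dunnett/ANOVA.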
A general note: A xenograft is tissue or cells of one species grown in another, often human tumour cells in immunodeficient mice.

The target in data set [3] is Protein kinase C theta type (Homo sapiens) (UniProt Q04759). Description: Inhibition of PKCteta (unknown origin) at 1 micromol/L relative to control. The conditions noted are these: dose 1.0 µmol/L. An outline of the steps:
(§2)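 Commercial kinase profiler panel run to the provider's protocol, with the compound tested at 1 µmol/L. Activity is expressed as percent of kinase activity without compound.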

The subject of data set [4] is MOLT-4. Description: Antiproliferative activity against human MOLT-4 cells assessed as reduction in cell growth upto 10 uM measured after 6 days by propidium iodide staining based analysis. The settings on record: time 6.0 day. The format is functional. An outline of the steps: as §1
Data set [5] in a line: Drug concentration in athymic nude mouse plasma xenografted with human HCT-116 cells at 75 mg/kg, po administered twice daily measured after 8 to 12 hrs by LC-MS analysis. Type of data set: ADME, organism-based. The settings on record: in vivo, time 8-12 hrs. A digest of the protocol:
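HCT116-bearing nude mice given 75 mg/kg twice daily by gavage; plasma collected on day 1 and day 21 at 0.5, 1, 2, 4, 8 and 12 h after dose; drug quantified by LC-MS/MS.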

Data set [6] relates to NCI-H23. The data set is described as follows: Antiproliferative activity against human NCI-H23 cells assessed as reduction in cell growth upto 10 uM measured after 6 days by propidium iodide staining based analysis. Type of data set: functional. The conditions noted are these: time 6.0 day. An outline of the steps: as §1
In data set [7] the test system is U-87 MG. The data set is described as follows: Antitumor activity against human U-87 MG cells xenografted in athymic nude mouse assessed as reduction in GSK3beta phosphorylation at serine 9 residue at 75 mg/kg, po administered twice daily measured after 2 to 8 hrs by ELISA method relative to control. The format is functional, U-87MG ATCC. More on the design: scale not given: the % may be the effect or the level left. The settings on record: time 2-8 hrs. An outline of the steps:
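U87MG-bearing nude mice, 75 mg/kg twice daily by gavage; on day 21 tumors harvested 2, 4 or 8 h post-dose, lysates measured by pGSK3β Ser9 ELISA versus vehicle tumors; Dunnett's method, ANOVA.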

The target in data set [8] is Mitogen-activated protein kinase 11 (Homo sapiens) (UniProt Q15759). Description: Inhibition of SAPK2b (unknown origin) at 1 micromol/L relative to control. The settings on record: dose 1.0 µmol/L. An outline of the steps:
as §2

The subject of data set [9] is HCT-116. Description: Induction of apoptosis in human HCT-116 cells assessed as increase in oligonucleosomal fragmentation at 1 to 4 micromol/L incubated for 48 hrs by ELISA method. The format is functional, cell-based. The conditions noted are these: dose 1-4 µmol/L. A digest of the protocol:
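Oligonucleosomal fragmentation by Cell Death Detection ELISA-plus; 5,000 cells/well in 1% FBS medium, treated 48 h (range studied 0.1–10 μmol/L); absorbance normalized to control-treated cells to give nucleosomal enrichment factor.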

In data set [10] the target is Protein kinase C iota type (Homo sapiens) (UniProt P41743). Description: Inhibition of PKCIota (unknown origin) at 1 micromol/L relative to control. The conditions noted are these: dose 1.0 µmol/L. A digest of the protocol:
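Commercial kinase profiling panel run by the provider's protocol at a single inhibitor concentration of 1 µmol/L. Activity expressed as percent of kinase activity without inhibitor.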

Data set [11] concerns HCT-116. Description: Antitumor activity against human HCT-116 cells xenografted in athymic nude mouse assessed as reduction in GSK3beta phosphorylation at serine 9 residue at 75 mg/kg, po administered twice daily measured after 12 hrs by Western blotting analysis. Type of data set: functional, organism-based.
In data set [12] the target is Protein kinase C eta type (Homo sapiens) (UniProt P24723). The data set is described as follows: Inhibition of PKCeta (unknown origin) at 1 micromol/L relative to control. The settings on record: dose 1.0 µmol/L. An outline of the steps:
as §2

The test system of data set [13] is HCT-116. The data set is described as follows: Antitumor activity against human HCT-116 cells xenografted in athymic nude mouse assessed as reduction in GSK3beta phosphorylation at serine 9 residue at 75 mg/kg, po administered twice daily by Western blotting analysis. The format is functional, organism-based. The conditions noted are these: time <= 8.0 hrs, TDE = time-dependent effect.

For data set [14], the species on record is Homo sapiens. Description: Inhibition of p70S6K (unknown origin) at 1 micromol/L relative to control. The settings on record: dose 1.0 µmol/L. A digest of the protocol:
as §2

For data set [15], the target named is Serine/threonine-protein kinase N2 (Homo sapiens) (UniProt Q16513). The data set is described as follows: Inhibition of PRK2 (unknown origin) at 1 micromol/L relative to control. The conditions noted are these: dose 1.0 µmol/L. An outline of the steps: as §2
Data set [16] concerns U-87 MG. The data set is described as follows: Antitumor activity against human U-87 MG cells xenografted in athymic nude mouse assessed as reduction in tumor growth at 75 mg/kg, po administered twice daily measured after 21 days. The format is functional, organism-based. The settings on record: U-87MG ATCC, time 21.0 day. A digest of the protocol:
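Female athymic nude mice, 6–8 weeks, 5 million cells s.c. flank in 1:1 serum-free medium/matrigel; at group mean 100 mm³, 75 mg/kg by gavage twice daily in 10% acacia for 21 days, n = 9/group, vehicle controls; caliper volume A²×B×0.536; two-way repeated measures analysis.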

Mitogen-activated protein kinase 11 (Homo sapiens), sequence (Q15759 whole entry): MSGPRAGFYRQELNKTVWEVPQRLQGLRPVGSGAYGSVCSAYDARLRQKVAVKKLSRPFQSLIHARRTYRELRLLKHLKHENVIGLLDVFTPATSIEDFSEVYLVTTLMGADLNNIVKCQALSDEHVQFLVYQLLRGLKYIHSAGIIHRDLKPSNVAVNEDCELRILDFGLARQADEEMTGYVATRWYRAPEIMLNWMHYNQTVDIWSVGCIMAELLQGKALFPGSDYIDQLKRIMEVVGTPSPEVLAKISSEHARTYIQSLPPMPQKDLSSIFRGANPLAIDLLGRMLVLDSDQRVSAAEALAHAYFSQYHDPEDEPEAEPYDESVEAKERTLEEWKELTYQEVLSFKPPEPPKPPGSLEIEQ
Protein kinase C eta type (Homo sapiens), sequence (P24723 whole entry): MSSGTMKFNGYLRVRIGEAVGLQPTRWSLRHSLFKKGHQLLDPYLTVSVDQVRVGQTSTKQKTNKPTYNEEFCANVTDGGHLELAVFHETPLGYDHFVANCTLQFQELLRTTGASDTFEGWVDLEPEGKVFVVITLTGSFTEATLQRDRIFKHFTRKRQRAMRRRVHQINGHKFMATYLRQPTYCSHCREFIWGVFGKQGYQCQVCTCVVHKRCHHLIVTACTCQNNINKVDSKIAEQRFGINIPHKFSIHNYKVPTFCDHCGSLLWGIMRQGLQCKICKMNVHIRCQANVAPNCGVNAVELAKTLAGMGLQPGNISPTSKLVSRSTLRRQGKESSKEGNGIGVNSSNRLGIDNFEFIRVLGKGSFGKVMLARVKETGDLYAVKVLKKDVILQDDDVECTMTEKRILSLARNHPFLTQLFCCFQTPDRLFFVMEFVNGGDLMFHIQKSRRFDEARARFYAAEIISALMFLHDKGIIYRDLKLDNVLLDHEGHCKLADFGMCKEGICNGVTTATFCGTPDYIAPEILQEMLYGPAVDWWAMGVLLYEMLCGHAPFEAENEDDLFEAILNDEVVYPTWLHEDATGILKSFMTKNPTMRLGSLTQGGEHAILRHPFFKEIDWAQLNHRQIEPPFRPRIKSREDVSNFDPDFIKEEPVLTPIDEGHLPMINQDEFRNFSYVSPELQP
Serine/threonine-protein kinase N2 (Homo sapiens), sequence (Q16513 whole entry, looked up): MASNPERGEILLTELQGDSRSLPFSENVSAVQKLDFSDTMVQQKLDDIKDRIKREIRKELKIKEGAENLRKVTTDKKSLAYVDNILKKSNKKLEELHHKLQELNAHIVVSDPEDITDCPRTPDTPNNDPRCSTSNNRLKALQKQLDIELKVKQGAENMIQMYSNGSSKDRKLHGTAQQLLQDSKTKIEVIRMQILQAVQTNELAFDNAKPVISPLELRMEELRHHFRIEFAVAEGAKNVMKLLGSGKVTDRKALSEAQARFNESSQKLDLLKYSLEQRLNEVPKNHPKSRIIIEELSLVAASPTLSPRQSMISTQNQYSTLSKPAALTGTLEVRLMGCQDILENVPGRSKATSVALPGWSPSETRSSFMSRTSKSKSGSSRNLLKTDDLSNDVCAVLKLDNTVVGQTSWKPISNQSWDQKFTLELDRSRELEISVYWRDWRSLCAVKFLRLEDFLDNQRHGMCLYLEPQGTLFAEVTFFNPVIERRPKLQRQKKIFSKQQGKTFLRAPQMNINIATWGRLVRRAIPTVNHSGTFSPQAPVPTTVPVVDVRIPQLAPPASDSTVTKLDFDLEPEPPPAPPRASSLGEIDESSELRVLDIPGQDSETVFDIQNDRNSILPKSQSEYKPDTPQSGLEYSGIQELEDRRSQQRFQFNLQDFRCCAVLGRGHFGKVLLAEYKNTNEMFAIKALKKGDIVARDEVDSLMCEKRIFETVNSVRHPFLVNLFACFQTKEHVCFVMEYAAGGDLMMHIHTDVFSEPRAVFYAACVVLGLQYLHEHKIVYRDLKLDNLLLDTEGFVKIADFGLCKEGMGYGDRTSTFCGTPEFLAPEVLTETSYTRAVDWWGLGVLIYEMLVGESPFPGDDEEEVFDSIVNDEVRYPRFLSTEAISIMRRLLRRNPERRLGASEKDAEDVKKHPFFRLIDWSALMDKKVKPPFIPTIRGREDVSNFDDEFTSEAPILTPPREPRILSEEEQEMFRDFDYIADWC
Protein kinase C theta type (Homo sapiens), sequence (Q04759 whole entry, looked up): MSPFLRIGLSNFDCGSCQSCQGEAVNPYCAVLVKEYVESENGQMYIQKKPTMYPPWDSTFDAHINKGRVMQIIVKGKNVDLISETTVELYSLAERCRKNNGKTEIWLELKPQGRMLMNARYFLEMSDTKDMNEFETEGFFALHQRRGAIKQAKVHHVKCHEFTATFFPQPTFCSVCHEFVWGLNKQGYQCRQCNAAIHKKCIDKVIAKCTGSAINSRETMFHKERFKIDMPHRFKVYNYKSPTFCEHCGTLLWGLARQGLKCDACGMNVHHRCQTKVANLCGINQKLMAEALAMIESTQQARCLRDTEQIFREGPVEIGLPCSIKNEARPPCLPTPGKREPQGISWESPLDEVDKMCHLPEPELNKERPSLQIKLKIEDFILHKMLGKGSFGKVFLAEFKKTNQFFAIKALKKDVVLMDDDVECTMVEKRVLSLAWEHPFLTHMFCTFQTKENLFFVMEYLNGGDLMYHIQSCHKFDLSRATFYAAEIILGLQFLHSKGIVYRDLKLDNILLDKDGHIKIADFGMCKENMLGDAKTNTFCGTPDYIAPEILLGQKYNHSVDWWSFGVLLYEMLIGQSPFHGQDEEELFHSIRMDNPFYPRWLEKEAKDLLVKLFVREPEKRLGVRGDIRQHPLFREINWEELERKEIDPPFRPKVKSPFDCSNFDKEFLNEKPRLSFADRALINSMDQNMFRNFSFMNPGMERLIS
Protein kinase C iota type (Homo sapiens), sequence (P41743 whole entry): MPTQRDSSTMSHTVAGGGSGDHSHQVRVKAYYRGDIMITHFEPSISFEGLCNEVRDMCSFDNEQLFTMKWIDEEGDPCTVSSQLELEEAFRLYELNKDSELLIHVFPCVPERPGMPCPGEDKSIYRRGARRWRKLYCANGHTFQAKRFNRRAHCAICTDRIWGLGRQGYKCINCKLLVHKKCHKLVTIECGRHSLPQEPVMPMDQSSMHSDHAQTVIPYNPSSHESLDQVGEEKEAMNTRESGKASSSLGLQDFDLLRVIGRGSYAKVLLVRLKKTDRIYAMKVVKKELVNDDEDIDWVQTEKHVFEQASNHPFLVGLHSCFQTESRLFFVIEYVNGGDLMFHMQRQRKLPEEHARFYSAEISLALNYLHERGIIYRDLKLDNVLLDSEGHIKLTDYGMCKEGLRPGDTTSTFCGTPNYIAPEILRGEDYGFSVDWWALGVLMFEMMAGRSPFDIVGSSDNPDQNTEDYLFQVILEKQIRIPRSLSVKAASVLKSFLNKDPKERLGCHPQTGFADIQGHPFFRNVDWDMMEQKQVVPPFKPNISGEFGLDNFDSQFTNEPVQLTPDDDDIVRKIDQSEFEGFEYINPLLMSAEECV

`Cl.Cn1cc(C2=C(c3cn(C4CCN(Cc5ccccn5)CC4)c4ccccc34)C(=O)NC2=O)c2ccccc21` [ENZASTAURIN HYDROCHLORIDE]: the outcome in data set [1], in [4], in [9] and in data set [16] was Active. The Activity in [2] was more than 60%; in [7], more than 50%; in data set [13], “Tde”. Also, the % control activity in [3] turned out to be 2%; in [8] it was 96%; in data set [10], 91%; in data set [12], 53%; in data set [14] it was 52%; in [15], 88%. Further, the Drug uptake result in data set [5] is given as “Not Active”. Besides, the outcome in data set [6] and in data set [11] was inactive.
